IC50, Activity and inhibition data for 14 compounds are collected here from ChEMBL document CHEMBL4732131, “Design, synthesis and evaluation of novel thienopyrimidine-based agents bearing diaryl urea functionality as potential inhibitors of angiogenesis” (Eur J Med Chem, 2021).

Molecules are shown by their SMILES. pIC50: −log10 of the molar value. The source made the active and inactive calls. The calls are words filed in the database; no cut-off is given here.

For orientation: pIC50 means the negative decadic logarithm of the IC50, by convention in mol/L. In general, inhibition refers to the drop in the measured response relative to a control, in per cent.

Assay [1] relates to PC-3. In words: Antiproliferative activity against human PC-3 cells incubated for 48 hrs by MTT assay. To be noted: PC-3, 48 h. The class given is functional, cell-based. In outline: (§1)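 8000 cells per well in complete medium, settled overnight at 37 °C under 5% CO2. Compounds were added from DMSO over a range of concentrations and incubated 48 h at 37 °C. MTT (5% solution) was added for 4 h and absorbance read at 570 nm. IC50 was taken from survival-versus-concentration curves. Negative control was 0.1% DMSO.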
A general note: Formazan colour is commonly taken as a measure of viable cells.

The test system of assay [2] is HepG2. In words: Antiproliferative activity against human HepG2 cells incubated for 48 hrs by MTT assay. Type of assay: functional, cell-based. To be noted: HepG2, 48 h. In outline: as §1
Assay [3] concerns T47D. In words: Antiproliferative activity against human T47D cells incubated for 48 hrs by MTT assay. The class given is functional, cell-based. A digest of the protocol: as §1
The test system of assay [4] is HUVEC. In words: Antiproliferative activity against HUVEC incubated for 48 hrs by MTT assay. The class given is functional, cell-based. To be noted: Homo sapiens. A digest of the protocol:
as §1

Assay [5] concerns PC-3. The assay is described as follows: Induction of apoptosis in human PC-3 cells assessed as viable cells at IC50 measured after 48 hrs by Annexin V-FITC/propidium iodide staining based flow cytometry (reference value: 81.4%). Type of assay: functional.
In assay [6] the test system is PC-3. In words: Induction of apoptosis in human PC-3 cells assessed as early apoptotic cells at IC50 measured after 48 hrs by Annexin V-FITC/propidium iodide staining based flow cytometry (reference value: 4.7%). The class given is functional. In general terms: In flow cytometry, cells or beads pass a laser one at a time.
Assay [7] relates to PC-3. In words: Induction of apoptosis in human PC-3 cells assessed as late apoptotic cells at IC50 measured after 48 hrs by Annexin V-FITC/propidium iodide staining based flow cytometry (reference value: 5.16%). The class given is functional.
The subject of assay [8] is PC-3. In words: Induction of apoptosis in human PC-3 cells assessed as necrotic cells at IC50 measured after 48 hrs by Annexin V-FITC/propidium iodide staining based flow cytometry (reference value: 7.74%). Type of assay: functional.
In assay [9] the test system is PC-3. The assay is described as follows: Induction of cell cycle arrest in human PC3 cells assessed as accumulation at G1 phase at IC50 after 48 hrs by flow cytometry (reference value: 44.11%). Type of assay: functional.
Assay [10] deals with PC-3. The assay is described as follows: Induction of cell cycle arrest in human PC-3 cells assessed as number of cells at S phase at IC50 after 48 hrs by flow cytometry (reference value: 44.12%). The class given is functional.
Assay [11] concerns PC-3. In words: Induction of cell cycle arrest in human PC-3 cells assessed as number of cells at SubG1 phase at IC50 after 48 hrs by flow cytometry. Type of assay: functional.
Assay [12] has as its system Chorioallantoic membrane. In words: Vascular disruptive effect in chicken fertilized egg chorioallantoic membrane assessed as decrease in number of capillary blood vessels by CAM assay relative to control. Type of assay: functional, tissue-based. Further details: concentration or dose not given beside the values. Conditions: Gallus gallus, dose or concentration not given here.

Assay [13] relates to Chorioallantoic membrane. In words: Vascular disruptive effect in chicken fertilized egg chorioallantoic membrane assessed as reduced length of blood vessels by CAM assay. To be noted: Gallus gallus. The class given is functional, tissue-based.
Assay [14] in a line: Cytotoxicity against human Hu02 cells incubated for 48 hrs by MTT assay. The class given is cell-based. To be noted: Hu02, 48 h. A digest of the protocol:
as §1

For assay [15], the system named is HUVEC. The assay is described as follows: Induction of apoptosis in HUVEC assessed as viable cells at IC50 measured after 48 hrs by Annexin V-FITC/propidium iodide staining based flow cytometry (reference value: 87.4%). The class given is functional, Homo sapiens.
Assay [16] relates to HUVEC. In words: Induction of apoptosis in HUVEC assessed as late apoptotic cells at IC50 measured after 48 hrs by Annexin V-FITC/propidium iodide staining based flow cytometry (reference value: 7.23%). The class given is functional, Homo sapiens.
Assay [17] deals with HUVEC. The assay is described as follows: Induction of apoptosis in HUVEC assessed as necrotic cells at IC50 measured after 48 hrs by Annexin V-FITC/propidium iodide staining based flow cytometry (reference value: 0.891%). Type of assay: functional, Homo sapiens.
Assay [18] concerns HUVEC. In words: Induction of cell cycle arrest in HUVEC assessed as number of cells at G1 phase at IC50 after 48 hrs by flow cytometry (reference value: 40.93%). The class given is functional, Homo sapiens. In outline:
(§2)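 Cells were PI-stained and analysed by flow cytometry, with the phase fractions (subG1, G1, S, G2/M) taken from DNA content.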

In assay [19] the test system is HUVEC. The assay is described as follows: Induction of cell cycle arrest in HUVEC assessed as number of cells at S phase at IC50 after 48 hrs by flow cytometry (reference value: 41.49%). The class given is functional, Homo sapiens. In outline: as §2
In assay [20] the test system is HUVEC. In words: Induction of apoptosis in HUVEC assessed as early apoptotic cells at IC50 measured after 48 hrs by Annexin V-FITC/propidium iodide staining based flow cytometry (reference value: 4.51%). Type of assay: functional, Homo sapiens.
In assay [21] the test system is PC-3. In words: Induction of cell cycle arrest in human PC-3 cells assessed as number of cells at G2 phase at IC50 after 48 hrs by flow cytometry (reference value: 15.97%). Type of assay: functional.
Assay [22] deals with HUVEC. In words: Induction of cell cycle arrest in HUVEC assessed as number of cells at G2 phase at IC50 after 48 hrs by flow cytometry (reference value: 6.25%). Type of assay: functional, Homo sapiens. In outline: as §2
Assay [23] deals with PC-3. In words: Down-regulation of VEGFR2 phosphorylation in human PC-3 cells by Western blot analysis. Type of assay: functional, cell-based. Conditions: time 24-72 hrs, TDE = time-dependent effect.
For assay [24], the system named is PC-3. In words: Down-regulation of VEGFR2 phosphorylation in human PC-3 cells at 48 hrs by Western blot analysis. Type of assay: functional, cell-based. To be noted: dose 2.4-5.4 µM. In outline: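 PC3 cells treated for 48 h at 2.4, 3.6 and 5.4 µM. Lysates run on 12% SDS-PAGE and transferred to nitrocellulose. Membranes probed overnight at 4 °C (12 h) for VEGFR-2 and p-VEGFR-2, with beta-actin as loading control. Detection by ECL.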
(In general: Immunoblotting shows a protein as a band on a membrane.)

Regarding `O=C(Nc1ccccc1)Nc1nnc(Sc2ncnc3scc(-c4ccncc4)c23)s1`, the pIC50 in assay [1] was 5.24; in assay [2], 4.71; in assay [3], 4.63; in assay [4], 4.71.

`O=C(Nc1ccc(Cl)c(C(F)(F)F)c1)Nc1nnc(Sc2ncnc3scc(-c4ccncc4)c23)s1`: the pIC50 was 4.92 in assay [1], 4.34 in assay [2], 4.55 in assay [3] and 4.74 in assay [4].

For `O=C(Nc1ccc(F)cc1)Nc1nnc(Sc2ncnc3scc(-c4ccncc4)c23)s1`, the pIC50 in [1] is 6.01; in assay [2] it was 4.50; in assay [3], 4.72; in [4], 4.55. Besides, the Activity in assay [5] is recorded as 43.3%; in assay [6] it was 1.47%; in [7], 23%; in assay [8], 32.2%; in assay [9], 55.92%; in [10], 29.76%. The Activity in [11] came to 9.73%. The inhibition in assay [12] was 27%. Also, in [13], the inhibition result was “inactive”.

`O=C(Nc1cccc(C(F)(F)F)c1)Nc1nnc(Sc2ncnc3scc(-c4ccncc4)c23)s1`: the pIC50 in [1] was 4.94; in assay [2], 4.82; in assay [3], 4.35; in assay [4] it was 4.65.

On to `Cc1cccc(NC(=O)Nc2nnc(Sc3ncnc4scc(-c5ccncc5)c34)s2)c1`, for which the pIC50 is 5.28 in assay [1], 4.68 in assay [2], 4.57 in assay [3] and 4.91 in assay [4]. In addition, the inhibition in assay [12] was found to be 29%. Also, the inhibition entry in [13] was “inactive”.

`COc1ccc(NC(=O)Nc2nnc(Sc3ncnc4scc(-c5ccncc5)c34)s2)cc1`: the pIC50 in assay [1] was 5.00; in assay [2], 4.84; in [3] it was less than 4.00; in [4], 4.77.

For the compound `Cc1ccc(NC(=O)Nc2nnc(Sc3ncnc4scc(-c5ccncc5)c34)s2)cc1Cl`, the pIC50 in assay [1] is 5.33; in assay [2], 4.80; in [3], 4.46; in assay [4] it was 4.63.

As to `O=C(Nc1cccc(F)c1)Nc1nnc(Sc2ncnc3scc(-c4ccncc4)c23)s1`, the pIC50 in assay [1] is 5.18; in assay [2], 4.19; in [3] it was 4.78; in assay [4], 4.86. For the same compound, the inhibition in [12] was found to be 35%. For the same compound, in assay [13], the inhibition entry was “inactive”.

For the compound `Cc1ccc(NC(=O)Nc2nnc(Sc3ncnc4scc(-c5ccncc5)c34)s2)cc1`, the pIC50 in assay [1] is 5.68; in assay [2], 4.28; in assay [3] it was 4.75; in assay [4], 4.71.

`O=C(Nc1ccc(Cl)cc1)Nc1nnc(Sc2ncnc3scc(-c4ccncc4)c23)s1`: the pIC50 was 5.11 in assay [1], 4.54 in assay [2], 4.63 in assay [3] and 4.94 in [4]. Besides, the inhibition in [12] was 21%. In addition, in assay [13], the inhibition result was “inactive”.

As for `CNC(=O)c1cc(Oc2ccc(NC(=O)Nc3ccc(Cl)c(C(F)(F)F)c3)cc2)ccn1` [SORAFENIB], the pIC50 was 4.81 in assay [1]; 4.53 in assay [2]; 5.19 in assay [3]; 5.55 in assay [4]; 4.40 in assay [14]. Further, the Activity in [5] was determined as 57.9%; in assay [6], 1.92%; in [8], 23.6%; in [15], 59.9%; in assay [16] it was 23.8%; in [17] it was 16.4%. Moreover, the Activity stood at 66.19% in assay [9], 22.32% in assay [10], 58.69% in assay [18] and 27.1% in assay [19].

For the compound `O=C(Nc1cccc(Cl)c1)Nc1nnc(Sc2ncnc3scc(-c4ccncc4)c23)s1`, the pIC50 in [1] is 5.10; in assay [2], 4.64; in assay [3], 4.36; in assay [4] it was 4.68.

In the case of `COc1cccc(NC(=O)Nc2nnc(Sc3ncnc4scc(-c5ccncc5)c34)s2)c1`, the pIC50 in assay [1] was 5.17; in [2] it was 4.55; in assay [3] it was 4.24; in assay [4], 4.17.

For `O=C(Nc1ccc(Cl)c(Cl)c1)Nc1nnc(Sc2ncnc3scc(-c4ccncc4)c23)s1`, the pIC50 was 5.44 in assay [1]; 4.21 in assay [2]; 4.84 in assay [3]; 5.11 in [4]; 4.46 in assay [14]. Further, the Activity in assay [5] was found to be 43.2%; in [6], 7.17%; in assay [7], 37%; in assay [8] it was 12.6%; in assay [15], 55.2%; in assay [20] it was 4.65%. Moreover, the Activity in assay [16] was found to be 17%; in assay [17], 21%; in assay [9], 45.2%; in [10], 40.58%; in assay [21] it was 12.85%; in [11], 4.38%. Moreover, the Activity in assay [18] is 48.3%; in assay [19], 49.8%; in [22], 5.53%. In addition, the inhibition in assay [12] is 65%; in [13] (dose or concentration not given here) it was 46%; in [23], “Tde”; in [24], “Dose-dependent effect”.
